A selection: hits, their analogues and other compounds. The true share with any hit is near 4.1%.
Tb MetRS inh: blocks T. brucei methionyl-tRNA synthetase activity; AID 624268; purified T. brucei MetRS, ATP depletion, Kinase-Glo luminescence; hit rate 0.4% among 360,000; inhibition, % at 11.9 µM;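 active = inhibition above a per-plate cutoff of the control wells' mean inhibition plus 3 SD, cut at about 5.5% in these data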;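 note: 0% = DMSO wells median and 100% = median of wells with control inhibitor compound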
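Test system: purified T. brucei MetRS enzyme. Also added: ATP, methionine and E. coli bulk tRNA substrates. Compound: 11.9 µM single point. Schedule: 15 min enzyme-compound preincubation, 2 h reaction, 10 min detection, 25 °C. Signal: luciferase luminescence of residual ATP, Kinase-Glo. Evaluation: percent inhibition versus plate control medians. Controls: DMSO wells, low control.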
AHR activator: activates the human aryl hydrocarbon receptor | P35869 | AHR-responsive luciferase reporter cells, luminescence | activation, % at 5 µM | hit rate 2.5% among 320,000; in the data active = activation above about 47%;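 note: 0% = vehicle wells and 100% = reference agonist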
Efflux pump mplx: antifungal efflux pump inhibition, Nile Red retention | hit rate 0.44% among 330,000 | AID 485275 | inhibition, % at 10 µM | S. cerevisiae Candida pump triplex;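 active = plate passing quality check with inhibition over a set limit, or well fluorescence over plate mean plus 4 SD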;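 note: Nile Red retained in pooled yeast measured as flow cytometry median fluorescence; 0% = buffer negative control and 100% = Enniatin B positive control; higher means more Nile Red kept so more efflux inhibition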
H9c2 TAG inh: inhibitors of triacylglycerol accumulation | hit rate 0.66% among 230,000 | inhibition, % at 12.5 µM | H9c2 cells, Nile Red lipid (TAG) fluorescence; cells loaded with 200 µM oleic acid;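 active = pattern-corrected inhibition of lipid staining of at least 50% with the nuclear-stain viability signal not falling by more than 50%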;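 note: 0% = DMSO wells and 100% = triacsin C control wells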
SMARCA2 act: activators of SMARCA2 function. AID 652017. MG213 cells, MMTV-luciferase reporter, dexamethasone, overnight. activation, % at 9.1 µM. hit rate 1% among 370,000; in the data active = activation above about 7.8%;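 note: 0% = vehicle wells and 100% = reference activator wells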
TAG conf: confirmation of triacylglycerol accumulation inhibitors. shares compounds with H9c2 TAG inh. inhibition, % at 12.5 µM. H9c2 lipid accumulation, Nile Red fluorescence; cells loaded with 200 µM oleic acid. AID 651629. hit rate 71% among 990;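 active = mean inhibition across replicates of 40% or more; inactive = mean inhibition below 40%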;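 note: plate controls were DMSO only wells for no effect and Triacsin C treated wells for full effect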
Active calls of the source: *.

Screening C[C@H]1CNC(=O)c2c(C(=O)N3CCN(c4ccccc4)CC3)ncn21 returned SMARCA2 act -1.7.
For COc1cc(-c2cnc3c(NC=O)cc(-c4cccnc4)cn23)cc(OC)c1OC the results were Tb MetRS inh -0.3, H9c2 TAG inh 53.5*, SMARCA2 act 5.7 and TAG conf 46.0*.
Screening O=C(Cn1cnc2ccccc2c1=O)NCc1ccc2c(c1)OCO2 returned Tb MetRS inh 0.2, AHR activator 1.2, Efflux pump mplx 0.1, H9c2 TAG inh 8.4 and SMARCA2 act 1.2.
`Cc1c(C(=O)N/N=C/c2ccccc2Cl)[nH][nH]c1=O` gave SMARCA2 act 0.5.
For N#CCOc1ccccc1CNC[C@H]1O[C@@H](n2cnc(C(N)=O)n2)[C@H](O)[C@@H]1O the results were Tb MetRS inh -0.7, H9c2 TAG inh 10.2 and SMARCA2 act -5.5.
For COC(=O)[C@]1(CC(C)C)N[C@H](c2ccc(-c3ccc(OC)cc3)cc2)[C@@H]2C(=O)N(C)C(=O)[C@@H]21 the results were Tb MetRS inh 0.2, AHR activator 0.4, Efflux pump mplx -0.1, H9c2 TAG inh 54.1*, SMARCA2 act 0.5 and TAG conf 35.8.
For Cc1ccc(-n2ncc(-c3nnc(SCC(=O)NC4CCCC4)o3)c2N)cc1C the results were Tb MetRS inh -0.3, AHR activator 0.1, Efflux pump mplx -0.1, H9c2 TAG inh 54.7*, SMARCA2 act -1.4 and TAG conf 37.5.
For O=c1cc(N2CCN(c3ccccc3)CC2)[nH]c(=O)n1C1CCCCC1 the results were Tb MetRS inh -1.0, AHR activator -1.5, Efflux pump mplx 0.2, H9c2 TAG inh 62.5*, SMARCA2 act 0.2 and TAG conf 30.5.
`COC(=O)C1=C(c2ccc(OC)cc2)OC(=O)C1(C)C` gave Tb MetRS inh -0.5, AHR activator 3.3, Efflux pump mplx 0.0, H9c2 TAG inh 60.5*, SMARCA2 act -0.5 and TAG conf -3.2.
`COc1ccc(NC(=O)c2ccc3c(c2)NC(=O)CS3)cc1` gave Tb MetRS inh -0.5, AHR activator 0.5, Efflux pump mplx 0.0, H9c2 TAG inh 3.8 and SMARCA2 act -1.4.
Screening CCN(CC)c1ccc(/C=C2\CCC(/C=C(/C#N)C(=O)Nc3ccccc3F)=C2N2CCOCC2)cc1 returned Tb MetRS inh -0.4, H9c2 TAG inh 90.8*, SMARCA2 act -0.4 and TAG conf 65.0*.
Screening Cc1ccc(-n2nc(CN3CCOCC3)c(-c3ccccc3)c2N)cc1Cl returned Tb MetRS inh -0.2, AHR activator 4.0, Efflux pump mplx 0.6 and SMARCA2 act -3.4.
Cc1cc(NC(=O)CC2CCCC2)n(-c2nc3ccccc3[nH]2)n1 was read as Tb MetRS inh -0.4, AHR activator 19.8, Efflux pump mplx -0.2, H9c2 TAG inh 58.9*, SMARCA2 act -2.3 and TAG conf 54.0*.
`C=CCCC1CN(CC=C)S(=O)(=O)c2c(F)cccc2O1` (stereo not drawn) gave SMARCA2 act -2.3.
CNCCCN1c2ccccc2CCc2ccccc21 was read as Tb MetRS inh -0.5, AHR activator -2.5, Efflux pump mplx 0.0, H9c2 TAG inh 57.2*, SMARCA2 act -6.3 and TAG conf 47.0*.
CCCCN1CCS(=O)(=O)N(Cc2cn(Cc3ccccc3Br)nn2)C(C(=O)OC)C1 (stereo not drawn) was read as SMARCA2 act -1.9.
Nc1c(C(=O)Nc2ccccc2)c2nc3ccccc3nc2n1CCCN1CCOCC1 was read as Tb MetRS inh -0.1, AHR activator -6.2, Efflux pump mplx 0.3, H9c2 TAG inh 83.1*, SMARCA2 act 7.4 and TAG conf 86.0*.
Cc1cccc(N=Nc2c(C)[nH]n(C(N)=S)c2=O)c1C was read as AHR activator 40.1, Efflux pump mplx 0.1 and SMARCA2 act 7.6.
`Cn1nnc2c[n+](CC(=O)c3ccc(Cl)cc3)cc(Br)c21` gave Tb MetRS inh -0.3, AHR activator 10.4, Efflux pump mplx 0.2, H9c2 TAG inh 58.9*, SMARCA2 act 0.8 and TAG conf 68.7*.
For CCCOC(=O)c1ccc(NC(=O)CCOc2ccccc2)cc1 the results were Tb MetRS inh -0.2, AHR activator -1.1, Efflux pump mplx 0.0, H9c2 TAG inh 64.8*, SMARCA2 act 5.5 and TAG conf 60.8*.
`CCCCN1CC[C@@H](C)Oc2cc(Br)ccc2S1(=O)=O` gave SMARCA2 act -2.6.
`COc1cccc(CNC(=O)[C@H]2CCCN2C(=O)[C@H]2CCCN2C(=O)c2ccc(OC(F)(F)F)cc2)c1` gave SMARCA2 act -4.9.
Screening CCOc1ccccc1NC(=O)c1cccc(NC(=O)c2ccco2)c1 returned Tb MetRS inh -0.9, AHR activator -12.3, Efflux pump mplx 0.0, H9c2 TAG inh 79.2*, SMARCA2 act 0.4 and TAG conf 82.0*.
For N#C/C(=C\c1cc([N+](=O)[O-])c(N2CCCCC2)cc1N1CCCCC1)c1nn(-c2ccccc2)c(N)c1C#N the results were Tb MetRS inh -1.2, AHR activator 8.6, Efflux pump mplx 0.2, H9c2 TAG inh 50.9*, SMARCA2 act -0.9 and TAG conf 53.4*.
O=c1cc(N2CCN(c3cccc(Cl)c3)CC2)[nH]c(=O)n1C1CCCCC1 was read as Tb MetRS inh -0.2, AHR activator 3.9, Efflux pump mplx 0.2, H9c2 TAG inh 68.9*, SMARCA2 act -0.8 and TAG conf 58.3*.
For COc1ccc(/C=C2\C(=O)OCc3cc(OC)c(OC)cc32)cc1OC the results were Tb MetRS inh -0.5, AHR activator 7.3, Efflux pump mplx -0.3 and SMARCA2 act -0.2.
`CCOc1ccc(CCNC(=O)c2ccc(NC3=NC4CS(=O)(=O)CC4S3)cc2)cc1` (stereo not drawn) gave Tb MetRS inh -0.5, AHR activator 2.0, Efflux pump mplx 0.0 and SMARCA2 act -2.2.
`O=C(c1c[nH]c2ccccc12)N1CCN(c2ccccc2)CC1` gave Tb MetRS inh -0.1, AHR activator -3.1, Efflux pump mplx 0.2, H9c2 TAG inh -3.8 and SMARCA2 act -2.6.
COc1cccc(C2c3cc4c(cc3OC(N3CCOCC3)C2C)OCO4)c1O (stereo not drawn) was read as Tb MetRS inh -0.4, H9c2 TAG inh -8.3 and SMARCA2 act -3.2.
`O=C(Nc1ccc2c(c1)OCCO2)Nc1ccc2c(c1)OCO2` gave Tb MetRS inh -0.5, AHR activator 41.0, Efflux pump mplx 0.0 and SMARCA2 act 5.3.
For Nc1cc2c(cc1C(=O)c1ccccc1F)OCCO2 the results were Tb MetRS inh -0.2, AHR activator 5.6, Efflux pump mplx 0.1 and SMARCA2 act -1.2.
COC(=O)c1c(NC(NC(=O)C(C)(C)C)C(Cl)(Cl)Cl)sc2c1CCC2 (stereo not drawn) was read as Tb MetRS inh -0.3, AHR activator 0.9, Efflux pump mplx 0.0, H9c2 TAG inh 58.9*, SMARCA2 act -1.3 and TAG conf 65.1*.

Screens deposited in PubChem by several laboratories.
